# Data as given in ChEMBL document CHEMBL4321820, “Identification and Optimization of Mechanism-Based Fluoroallylamine Inhibitors of Lysyl Oxidase-like 2/3” (J Med Chem, 2019).
# Experiments:
# [1] = biological target: T1, Lysyl oxidase homolog 2 (Homo sapiens, UniProt Q9Y4K0); test: Inhibition of recombinant human C-terminal His-tagged […] (1-774 residues) expressed in mouse myeloma cells using putrescine as substrate preincubated with enzyme for 30 mins followed by substrate addition and measured every 2.5 mins for 30 mins by Amplex-Red oxidation assay; details: read-out: pIC50 (converted)
# T1 sequence (Q9Y4K0 whole entry): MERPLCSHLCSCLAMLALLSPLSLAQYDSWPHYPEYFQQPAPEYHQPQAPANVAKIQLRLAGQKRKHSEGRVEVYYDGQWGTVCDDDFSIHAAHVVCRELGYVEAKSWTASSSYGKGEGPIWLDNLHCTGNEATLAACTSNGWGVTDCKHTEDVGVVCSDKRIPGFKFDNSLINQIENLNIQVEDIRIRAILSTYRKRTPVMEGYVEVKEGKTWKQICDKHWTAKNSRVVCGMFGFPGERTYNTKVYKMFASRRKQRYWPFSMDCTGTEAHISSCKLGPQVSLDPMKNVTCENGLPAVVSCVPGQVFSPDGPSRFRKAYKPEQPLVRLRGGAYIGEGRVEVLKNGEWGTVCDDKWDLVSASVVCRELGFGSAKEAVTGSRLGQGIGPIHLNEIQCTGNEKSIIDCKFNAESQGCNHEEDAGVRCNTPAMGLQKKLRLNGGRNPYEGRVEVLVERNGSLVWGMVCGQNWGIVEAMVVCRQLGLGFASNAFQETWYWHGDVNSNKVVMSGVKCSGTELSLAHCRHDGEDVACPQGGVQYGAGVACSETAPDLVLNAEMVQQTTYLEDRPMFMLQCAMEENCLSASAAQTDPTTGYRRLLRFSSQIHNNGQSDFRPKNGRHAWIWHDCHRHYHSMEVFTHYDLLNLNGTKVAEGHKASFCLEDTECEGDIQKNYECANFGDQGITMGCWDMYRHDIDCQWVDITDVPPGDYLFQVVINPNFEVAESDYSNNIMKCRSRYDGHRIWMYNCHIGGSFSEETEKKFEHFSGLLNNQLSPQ
# How it was run: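 LOXL2 enzyme preincubated with compound for 30 min at 37 °C, then Amplex Red (120 µM) / HRP (1.5 U/mL) mix containing 5 mM putrescine added. Buffer: 1.2 M urea, 50 mM sodium borate, pH 8.2. H2O2 fluorescence (ex 565/em 590) read every 2.5 min for 30 min at 37 °C; BAPN 100 µM as positive control; n≥2.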
# [2] = biological target: T2, Protein-lysine 6-oxidase (Bos taurus, UniProt P33072); test: Inhibition of LOX in bovine aorta using putrescine as substrate preincubated with enzyme for 30 mins followed by substrate addition and measured every 2.5 mins for 30 mins by Amplex-Red oxidation assay; format: tissue-based; details: read-out: pIC50 (converted)
# T2 sequence (P33072 whole entry): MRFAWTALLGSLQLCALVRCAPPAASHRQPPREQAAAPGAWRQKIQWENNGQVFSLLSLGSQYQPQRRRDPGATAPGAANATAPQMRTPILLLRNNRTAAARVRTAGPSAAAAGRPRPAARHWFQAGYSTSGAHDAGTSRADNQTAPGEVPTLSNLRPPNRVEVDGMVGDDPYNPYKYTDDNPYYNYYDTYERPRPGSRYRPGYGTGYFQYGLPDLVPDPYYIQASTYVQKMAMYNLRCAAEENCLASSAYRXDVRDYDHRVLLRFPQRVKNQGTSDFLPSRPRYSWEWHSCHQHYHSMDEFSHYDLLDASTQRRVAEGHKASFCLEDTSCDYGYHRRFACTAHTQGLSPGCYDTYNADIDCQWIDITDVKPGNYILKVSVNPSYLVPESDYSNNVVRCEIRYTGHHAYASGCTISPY
# How it was run: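 LOX extracted from calf aorta after PBS washing with 4 M urea/50 mM borate pH 8.2, concentrated on 10 kDa filters into 1.2 M urea/borate with protease inhibitors. Preincubated 30 min at 37 °C with compound, then Amplex Red/HRP with 10 mM putrescine; fluorescence read every 2.5 min for 30 min.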
# [3] = biological target: T3, Amine oxidase [copper-containing] 3 (Homo sapiens, UniProt Q16853); test: Inhibition of recombinant human SSAO using benzylamine as substrate preincubated with enzyme for 30 mins followed by substrate addition and measured every 2.5 mins for 30 mins by Amplex-Red oxidation assay; details: read-out: pIC50 (converted)
# T3 sequence (Q16853 whole entry): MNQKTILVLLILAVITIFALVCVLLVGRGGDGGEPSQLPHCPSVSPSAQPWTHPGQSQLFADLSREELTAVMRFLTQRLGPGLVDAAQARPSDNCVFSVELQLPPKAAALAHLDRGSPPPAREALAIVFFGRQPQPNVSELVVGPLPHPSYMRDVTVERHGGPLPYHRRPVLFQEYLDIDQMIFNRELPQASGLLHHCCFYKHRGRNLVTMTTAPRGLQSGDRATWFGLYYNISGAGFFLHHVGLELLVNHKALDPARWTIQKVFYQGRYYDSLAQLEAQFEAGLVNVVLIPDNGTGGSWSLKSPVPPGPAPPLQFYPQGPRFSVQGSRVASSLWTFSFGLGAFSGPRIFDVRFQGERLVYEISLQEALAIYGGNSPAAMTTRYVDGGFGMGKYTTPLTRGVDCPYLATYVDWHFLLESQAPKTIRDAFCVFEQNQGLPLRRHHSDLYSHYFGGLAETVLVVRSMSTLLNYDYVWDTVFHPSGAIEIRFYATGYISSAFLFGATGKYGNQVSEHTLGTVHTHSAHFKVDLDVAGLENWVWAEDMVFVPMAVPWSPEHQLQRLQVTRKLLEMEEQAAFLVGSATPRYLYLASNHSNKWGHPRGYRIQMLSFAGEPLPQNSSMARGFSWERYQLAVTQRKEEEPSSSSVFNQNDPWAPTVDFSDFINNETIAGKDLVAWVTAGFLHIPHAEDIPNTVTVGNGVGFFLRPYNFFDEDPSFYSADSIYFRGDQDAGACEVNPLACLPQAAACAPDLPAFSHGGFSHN
# [4] = biological target: T3, Amine oxidase [copper-containing] 3; test: Substrate activity at recombinant human SSAO assessed as compound oxidation by measuring oxidative turnover at 30 uM measured for 40 mins by horseradish peroxidase-coupled amplex red reagent-based fluorometric assay relative to DMSO; format: ADME
# How it was run: (§1)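 Compound oxidation measured without substrate by peroxidase-coupled fluorometric read-out of resorufin formation over 40 min at 37 °C in HEPES buffer. Amplex Red 20 µM, HRP 4 U/ml, test compound at final 30 µM. Enzyme source was human recombinant SSAO or AOC4 from diluted dog serum. Benzylamine at 600 µM served as positive control. Signal is expressed relative to DMSO-only background, so a value near 1 means no turnover.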
# [5] = Substrate activity at AOC4 in dog serum assessed as compound oxidation by measuring oxidative turnover at 30 uM measured for 40 mins by horseradish peroxidase-coupled amplex red reagent-based fluorometric assay relative to DMSO; format: ADME, cell-free, Canis lupus familiaris; how it was run: as §1
# [6] = Selectivity index, ratio of IC50 for recombinant human C-terminal His-tagged […] (1-774 residues) expressed in mouse myeloma cells to IC50 for LOX in bovine aorta
# [7] = biological target: T4, Amine oxidase [flavin-containing] B (Homo sapiens, UniProt P27338); test: Inhibition of recombinant human MAOB expressed in baculovirus infected in BTI cells using benzylamine as substrate preincubated with enzyme for 30 mins followed by substrate addition and measured every 2.5 mins for 30 mins by Amplex-Red oxidation assay; details: read-out: pIC50 (converted)
# T4 sequence (P27338 whole entry): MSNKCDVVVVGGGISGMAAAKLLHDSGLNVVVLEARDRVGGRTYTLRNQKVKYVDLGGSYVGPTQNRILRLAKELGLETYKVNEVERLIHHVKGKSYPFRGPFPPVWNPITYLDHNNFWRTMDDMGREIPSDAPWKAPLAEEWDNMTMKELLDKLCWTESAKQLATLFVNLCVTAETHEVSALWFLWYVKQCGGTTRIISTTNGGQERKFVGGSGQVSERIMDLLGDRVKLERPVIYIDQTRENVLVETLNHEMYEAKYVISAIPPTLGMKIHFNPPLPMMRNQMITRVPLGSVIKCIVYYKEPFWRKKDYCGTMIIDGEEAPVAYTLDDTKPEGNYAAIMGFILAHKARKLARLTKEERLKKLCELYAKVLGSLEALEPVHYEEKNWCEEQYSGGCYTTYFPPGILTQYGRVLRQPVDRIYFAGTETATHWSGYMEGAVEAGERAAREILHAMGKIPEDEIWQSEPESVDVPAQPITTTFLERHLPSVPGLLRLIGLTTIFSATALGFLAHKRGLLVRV
SMILES,IC50 [1] [µM],IC50 [2] [µM],IC50 [3] [µM],fold change (FC) [4],fold change (FC) [5],IC50 [7] [µM],IC50 ratio [6]
C[C@H](NS(=O)(=O)c1ccc(OC/C(F)=C/CN)cc1)c1ccccc1,0.316,0.398,> 3.16,–,–,–,–
Cc1c(-c2cccc(S(=O)(=O)N(C)C)c2)c2cccc(C(=O)N(C)C)c2n1C/C(F)=C/CN.Cl,3.16,20,–,1.1,1.4,–,–
Cc1c(-c2cccc(S(=O)(=O)N(C)C)c2)c2cc(C(=O)N(C)C)ccc2n1C/C(F)=C/CN.Cl,0.0251,1.58,–,1.2,1,–,–
CC(C)(C)c1ccc(OCc2cn(C/C(F)=C/CN)nn2)cc1,0.794,0.501,–,–,–,–,–
Cc1c(-c2cccc(S(=O)(=O)N(C)C)c2)c2cc(NS(C)(=O)=O)ccc2n1C/C(F)=C/CN.Cl,0.02,1,–,1,1.5,–,–
NC/C=C(\F)Cn1cc(COc2ccccc2)nn1,0.316,0.501,–,–,–,–,–
Cc1c(-c2cccc(S(=O)(=O)N(C)C)c2)c2ncccc2n1C/C(F)=C/CN.Cl,0.02,1.26,–,1.6,6.4,–,70
C[C@H](NS(=O)(=O)c1ccc(OC/C(F)=C\CN)cc1)c1ccccc1,2.51,2,0.0501,–,–,–,–
Cc1c(-c2cccc(S(=O)(=O)N(C)C)c2)c2ccc(C(=O)O)cc2n1C/C(F)=C/CN.Cl,0.501,15.8,–,1.1,1,–,–
Cc1c(-c2cccc(S(=O)(=O)N(C)C)c2)c2cc(S(C)(=O)=O)ccc2n1C/C(F)=C/CN.Cl,0.00501,0.398,–,1.3,1.3,–,–
Cc1c(-c2cccc(S(=O)(=O)N(C)C)c2)c2cc(O)ccc2n1C/C(F)=C/CN.Cl,0.0501,1.26,–,1,1.1,–,–
Cc1c(-c2cccc(S(=O)(=O)N(C)C)c2)c2ccc(C(=O)N(C)C)cc2n1C/C(F)=C/CN.Cl,0.0631,0.794,–,1,1.1,–,–

# More lines, main results first:
IC50 [1] [µM],IC50 [2] [µM],IC50 [3] [µM],fold change (FC) [4],fold change (FC) [5],IC50 [7] [µM],SMILES,IC50 ratio [6]
0.126,15.8,–,–,1,–,Cc1c(-c2cccc(S(=O)(=O)N(C)C)c2)c2cc(-c3nnn[nH]3)ccc2n1C/C(F)=C/CN.Cl,–
0.0794,1.58,–,4.6,1.6,–,COc1ccc2c(c1)c(-c1cccc(S(=O)(=O)N(C)C)c1)c(C)n2C/C(F)=C/CN.Cl,–
0.794,3.16,–,–,–,–,CN(C)C(=O)c1ccc(OCc2cn(C/C(F)=C/CN)nn2)cc1,–
0.251,0.794,–,> 4,–,–,CN(C)S(=O)(=O)c1ccc(-c2ccn(C/C(F)=C/CN)c2)cc1.Cl,–
0.0126,0.631,–,> 4,–,–,CN(C)S(=O)(=O)c1ccc(Cc2cn(C/C(F)=C/CN)nn2)cc1.Cl,–
0.1,2,–,> 4,–,–,CN(C)S(=O)(=O)c1cccc(-c2ccn(C/C(F)=C/CN)c2)c1.Cl,–
0.0501,0.794,> 31.6,> 4,–,0.126,CN(C)S(=O)(=O)c1ccc(OCc2cn(C/C(F)=C/CN)nn2)cc1.Cl,–
2,3.16,–,–,–,–,CS(=O)(=O)c1ccccc1OCc1cn(C/C(F)=C/CN)nn1,–
0.794,3.16,–,2.8,–,–,Cc1c(-c2ccc(S(=O)(=O)N(C)C)cc2)c2ccccc2n1C/C(F)=C/CN.Cl,–
0.794,1,–,–,–,–,CS(=O)(=O)c1cccc(OCc2cn(C/C(F)=C/CN)nn2)c1,–
0.126,0.794,–,> 4,–,–,CN(C)S(=O)(=O)c1ccc(-c2cn(C/C(F)=C/CN)nn2)cc1.Cl,–
0.02,0.501,–,> 4,–,–,CN(C)S(=O)(=O)c1ccc(NCc2cn(C/C(F)=C/CN)nn2)cc1.Cl,–
0.126,3.16,–,1.2,1.1,–,Cc1c(-c2cccc(S(=O)(=O)N(C)C)c2)c2cc(Cl)ccc2n1C/C(F)=C/CN.Cl,–
0.2,0.631,–,–,–,–,CS(=O)(=O)c1ccc(OCc2cn(C/C(F)=C/CN)nn2)cc1,–
